Compound activity: PubChem, several laboratories
Compounds with a hit are over-represented: about 4.8% of the library has one in this group of screens.
APP 5'UTR act – activates APP 5'UTR luciferase reporter; SH-SY5Y APP 5'UTR luciferase reporter, luminescence; zero percent = DMSO vehicle wells; activation, % at 2 µM; 190,000 tested, 1% active;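 active = activation above a set limit, based on mean plus 3 SD of controls, cut at about 140% in these data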
APP 5UTR inh – APP translation inhibition; SH-SY5Y APP 5'UTR-luciferase reporter, luminescence; inhibition, % at 2 µM; 190,000 tested, 0.82% active; AID 1285;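 active = inhibition above a set limit, derived from the sample mean plus 3 SD, cut at about 45% in these data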
FLuc stim CS – affects firefly luciferase, flagging false hits in luciferase stimulation screens. AID 1027. activation factor at 10 µM. ATPlite luciferase biochemical, luminescence, 10 min; 0 = ATP-free wells, 1 = DMSO control. 200,000 tested, under 10 active;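 active = luciferase activation factor, scaled between plate controls, of at least 2 with compound at 10 µM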
Target sequence (P08659 whole entry, looked up): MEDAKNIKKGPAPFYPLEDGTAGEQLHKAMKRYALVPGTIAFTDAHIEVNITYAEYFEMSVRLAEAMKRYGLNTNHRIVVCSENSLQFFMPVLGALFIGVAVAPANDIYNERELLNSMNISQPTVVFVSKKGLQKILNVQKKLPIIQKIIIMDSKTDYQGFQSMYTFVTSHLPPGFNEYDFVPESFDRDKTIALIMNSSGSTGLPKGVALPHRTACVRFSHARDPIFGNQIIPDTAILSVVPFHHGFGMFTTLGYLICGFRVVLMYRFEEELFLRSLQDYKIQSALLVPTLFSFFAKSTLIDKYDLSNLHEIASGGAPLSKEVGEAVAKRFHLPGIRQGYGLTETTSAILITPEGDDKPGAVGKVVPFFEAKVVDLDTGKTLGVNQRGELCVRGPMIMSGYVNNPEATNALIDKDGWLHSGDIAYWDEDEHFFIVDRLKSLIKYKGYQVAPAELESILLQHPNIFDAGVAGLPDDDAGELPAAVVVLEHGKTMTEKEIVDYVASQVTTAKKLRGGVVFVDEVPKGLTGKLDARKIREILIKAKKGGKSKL
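test system = cell-free luciferase reagent | medium = PBS as buffer for the ATP substrate | dosing = test compounds dosed from 2 mM stocks in 100% DMSO | incubation = 10 min at ambient temperature | detection = luminescence measurement of luciferase light output | benchmarks = low control with PBS replacing ATP, high control enzyme plus ATP without compound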
FLuc inh counter – Photinus pyralis luciferase inhibition counter-screen. AID 1006. ATPLite firefly luciferase biochemical luminescence, 10 min. 200,000 tested, 1.5% active. inhibition, % at 10 µM;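 active = inhibition above about 50% when tested at 10 µM, limit read from the data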
STAT1 act – increases IFN-gamma driven STAT1 reporter signal | NIH 3T3 STAT1-luciferase reporter, luminescence; 100% = IFN-gamma alone, no compound | activation (% of control), % at 5.5 µM | 200,000 tested, 2.6% active;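 active = activation above the screen-wide mean activation plus 3 SD, cut at about 130% in these data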
NF-kB expr up – compounds increasing NF-kB expression in human neuronal cells; fold change at 12.5 µM; NF-kB reporter expression; hits give high values; AID 1239; 190,000 tested, 1.6% active; in the data active = fold change above about 3.3
Of the large screens only hits and unclear results are named; the others gave an inactive call.

Cc1ccc(NCCC(=O)c2cccs2)cc1C	STAT1 act 143
c1nnc(-c2ccc3c(c2)OCO3)o1	none
c1cnc(SCCOc2ccc3c(c2)CCC3)nc1	STAT1 act 150, NF-kB expr up 7.2 (no result: APP 5'UTR act, APP 5UTR inh)
O=C1NC(=S)N/C1=C/C=C/c1ccccc1	STAT1 act 133.9
CCOC(=O)CSc1nc2ccsc2c(=O)[nH]1	none
Cc1ccc(C(=O)c2cc([N+](=O)[O-])ccc2N2CCN(C)CC2)cc1	APP 5UTR inh 63
c1ccc2c(-c3nc(-c4ccncc4)no3)cccc2c1	STAT1 act 129.1
COc1ccccc1N1CCN(C2CC(=O)N(C)C2=O)CC1 (configuration not stated)	none
COc1ccc(C(=O)Nc2cc(OC)nc(OC)n2)cc1	APP 5'UTR act 140, FLuc inh counter 76, STAT1 act 138, NF-kB expr up 7.2
NC(=O)c1c(NC(=O)c2ccncc2)sc2c1CCCC2	none
Cc1ccc(NC(=O)c2cc(-c3ccco3)on2)cc1C	STAT1 act 131.5
O=C1C2C3C=CC(C4CC34)C2C(=O)N1/N=C/c1c[nH]c2ccccc12 (configuration not stated)	FLuc inh counter 77.8, STAT1 act 133.4
CN(Cc1ccsc1)C(=O)CCc1nnc(CCCc2ccccc2)o1	STAT1 act 133.3
Cc1ccc(-n2nnc(-c3nccn3C)n2)cc1	FLuc inh counter 88.1, NF-kB expr up 4.25
CS(=O)(=O)N1CCc2cc(NC(=O)c3ccc(Cl)cc3Cl)ccc21	STAT1 act 129.4
COc1ccc(Nc2cnn(-c3nc4ccccc4s3)c(=O)c2Cl)cc1	none
CC(C)(C)c1ccc(-c2noc(CCC(N)=O)n2)cc1	APP 5UTR inh 72
C=C(C)CNC(=S)Nc1sc2c(c1C(=O)OCC)CC(C)(C)OC2	none
CCOc1c(Br)cc(/C=N\NC(=O)c2ccccc2)cc1OC	none
CC1=CC(C)(C)N(C(=O)CCl)c2cc(C)ccc21	none
O=C(Nc1nc2ccccc2[nH]1)c1ccc(Br)o1	FLuc inh counter 73, STAT1 act 144, NF-kB expr up 3.6
CC(C)(C)NS(=O)(=O)c1ccc(NC(=O)C2CCCCC2)cc1	none
Cc1cc(C(=O)N/N=C2\CCCc3ccccc32)c(C)o1	APP 5UTR inh 67.8
CC(=O)N1CCc2cc(S(=O)(=O)NCCCN3CCN(Cc4ccccc4)CC3)ccc21	APP 5UTR inh 63
Cc1ccc(C(=O)OCC(=O)c2ccc(Cl)s2)s1	STAT1 act 131
Cc1ccc(-c2[nH]n3c(=O)c4c(nc3c2C)CCCC4)cc1	none
COc1cc(OC)cc(C(=O)/C=C2\Sc3ccccc3N2C)c1	STAT1 act 131
COc1ccc(-c2nc3ccc(N4CCN(C)CC4)cc3c(=O)[nH]2)cc1	STAT1 act 130
CCOC(=O)C1=C(c2ccccc2)O/C(=C(/C#N)C(F)(F)F)S1	NF-kB expr up 8.6
COc1c(Cl)cc(C(=O)NN)cc1Cl	APP 5UTR inh 92
NC(=O)c1c(NC(=O)c2ccccc2)sc2c1CCc1ccccc1-2	STAT1 act 139.5, NF-kB expr up 4.09
O=C1c2ccccc2CN1CCSC(=S)N1CCSCC1	STAT1 act 134
CC(=O)Nc1cc2ccccc2oc1=O	none
CCN1C(=O)C(=O)N(CC(=O)Nc2ccccc2Oc2ccccc2)C1=O	none
Cc1cccc(CSCc2ccc(C(=O)NC3CCCC3)o2)c1	none
CC(C)(C)S(=O)(=O)c1cnc2c(-c3ccsc3)cnn2c1N	STAT1 act 132
Cc1ccc(CN2CCN(CC(=O)NCc3ccc(Cl)cc3)C2=O)cc1	none
COC(=O)Nc1nnc(-c2ccccc2Cl)s1	FLuc inh counter 55
O=C(/C=C/c1ccc[nH]1)c1ccccc1	none
COC(=O)c1ccc(N2C(=O)C3CC(C)=C(C)CC3C2=O)cc1 (configuration not stated)	none (no result: NF-kB expr up)
Cc1nc(SCC(O)CO)c([N+](=O)[O-])[nH]1 (configuration not stated)	NF-kB expr up 3.5
N#Cc1ccc(CSc2nnc(Nc3ccccc3)s2)cc1	none
Nc1ccc(Cl)c(-c2nc3ncccc3o2)c1	none
CC(=O)Nc1ccc(NC(=O)COc2ccc(Br)cc2C)cc1	none
CCOC(=O)c1cnc2ccc(C(=O)OC)cc2c1Nc1cccc(C(=O)O)c1	none
CCN(C(=O)c1cc2ccccc2oc1=O)c1ccccc1	NF-kB expr up 4.7
CNC(=O)CCc1nc(-c2ccc(C(C)(C)C)cc2)no1	FLuc inh counter 58
CC1(C)N=C(c2ccc(Cl)cc2)C(=O)N1	none
O=C(/C=C/c1cccs1)Nc1scc(-c2ccccc2)c1C(=O)O	FLuc inh counter 81
COC(=O)C(C)N1C(=O)S/C(=C/c2cc(C)n(C(C)C)c2C)C1=O (configuration not stated)	FLuc inh counter 51.2, STAT1 act 138.0
O=S(=O)(/N=C(/c1ccccc1)N1CCCCCC1)c1ccccc1	none
CC(C)CCNC(=O)CO/N=C/c1ccccc1OC(F)F	none
COc1cc(/C=C2/CCc3ccccc3C2=O)cc(OC)c1OC	NF-kB expr up 3.83
CC(C)n1nnc2c(=O)oc3ccccc3c21	none
Cc1nn(C)c(C)c1S(=O)(=O)N1CCC(C(=O)NCC2COc3ccccc3O2)CC1 (configuration not stated)	none
Cc1ccc(Nc2n[nH]c(C)c2[N+](=O)[O-])cc1	STAT1 act 146.9
COc1ccc(S(=O)(=O)N2CCOCC2)cc1NC(=O)CSc1nnc(C2CC2)n1N	none
Cc1ccc(NC(=O)N2CCC(c3ccccc3)C2)cc1C (configuration not stated)	APP 5'UTR act 143, STAT1 act 150, NF-kB expr up 5.7
Cc1cccc(OCC2=NS(=O)(=O)c3ccccc3N2)c1	none
O=C(C1COc2ccccc2O1)N1CCCC1 (configuration not stated)	none
COc1ccc(CC(=O)Nc2cccc(C(=O)Nc3cccc(C)c3)c2)cc1	none
CCOc1cccc2cc(-c3csc(NC(=O)CCC(=O)NCCN4CCCCC4C)n3)c(=O)oc12 (configuration not stated)	APP 5'UTR act 178, STAT1 act 145, NF-kB expr up 6.8
CCc1cc[n+](-c2nc([O-])sc2C=O)cc1	none
Cc1ccc(C)c(CSc2ccc3nnc(-c4ccccn4)n3n2)c1	none
CCCCC(=O)c1ccc(O)cc1O	none (no result: FLuc stim CS, FLuc inh counter)
O=C(c1c(F)cccc1F)N(Cc1ccccn1)C1CCCC1	none
O=C(N/N=C/c1ccccc1)c1[nH]c2ccc(Br)cc2c1-c1ccccc1	APP 5UTR inh 88.5
Cn1c(SCc2cccc([N+](=O)[O-])c2)nc2c(c1=O)SCC2	none
CCOc1ccc2nc(NC(=O)c3cnc(C)cn3)sc2c1	none
Cc1cc(-c2cccs2)n[nH]1	none
